In ChEMBL document CHEMBL1143023, “Chemical synthesis and biological activities of 16alpha-derivatives of 5alpha-androstane-3alpha,17beta-diol as antiandrogens” (2007):
Calls of active or inactive are those of the source. The rule behind the calls is not given here.

System: not listed separately
Test: Inhibition of DHT-stimulated proliferation of androgen sensitive AR+ Shionogi cells at 0.1 uM
Type: functional
Settings: Mus musculus
With `CO[C@@H]1CC[C@@]2(C)[C@@H](CC[C@@H]3[C@@H]2CC[C@]2(C)[C@@H](O)[C@H](CCCI)C[C@@H]32)C1` the inhibition at 0.1 µM was 0%.
Work on `C[C@]12CC[C@H]3[C@@H](CCC4CC(=O)CC[C@@]43C)[C@@H]1C[C@@H](CCCO)[C@@H]2O` (stereo partly specified) yielded an inhibition at 0.1 µM of 54%.
`C[C@]12CC[C@@H](O)C[C@@H]1CC[C@@H]1[C@@H]2CC[C@]2(C)[C@@H](O)[C@H](CCCOCc3ccc(Br)cc3)C[C@@H]12` showed an inhibition at 0.1 µM of 0%.
With `C[C@]12CC[C@H]3[C@@H](CCC4CC(=O)CC[C@@]43C)[C@@H]1C[C@@H](CCCI)[C@@H]2O` (stereo partly specified) the inhibition at 0.1 µM was 41%.
Compound `C[C@]12CC[C@H]3[C@@H](CCC4CC(=O)CC[C@@]43C)[C@@H]1C[C@@H](CCCN=[N+]=[N-])[C@@H]2O` (stereo partly specified) has an inhibition at 0.1 µM of 73%.
Work on `C[C@]12CC[C@@H](O)C[C@@H]1CC[C@@H]1[C@@H]2CC[C@]2(C)[C@@H](O)[C@H](CCCSC#N)C[C@@H]12` yielded an inhibition at 0.1 µM of 2%.
Compound `C[C@]12CCC(=O)C[C@@H]1CC[C@@H]1[C@@H]2CC[C@]2(C)[C@@H](O)[C@H](CCCOCc3ccc(Br)cc3)C[C@@H]12` has an inhibition at 0.1 µM of 0%.
`C[C@]12CC[C@@H](O)C[C@@H]1CC[C@@H]1[C@@H]2CC[C@]2(C)[C@@H](O)[C@H](CCCCl)C[C@@H]12` gave an inhibition at 0.1 µM of 67%.
With `CC(C)(O)C(=O)Nc1ccc([N+](=O)[O-])c(C(F)(F)F)c1` [HYDROXYFLUTAMIDE] the inhibition at 0.1 µM was 67%.
`C[C@]12CC[C@@H](O)C[C@@H]1CC[C@@H]1[C@@H]2CC[C@]2(C)[C@@H](O)[C@H](CCCN=[N+]=[N-])C[C@@H]12` showed an inhibition at 0.1 µM of 58%.
`C[C@]12CC[C@H]3[C@@H](CCC4CC(=O)CC[C@@]43C)[C@@H]1C[C@@H](CCCCl)[C@@H]2O` (stereo partly specified) gave an inhibition at 0.1 µM of 44%.
For `C[C@]12CC[C@@H](O)C[C@@H]1CC[C@@H]1[C@@H]2CC[C@]2(C)[C@@H](O)[C@H](CCCN)C[C@@H]12`, the inhibition at 0.1 µM was 0%.
Compound `C[C@]12CC[C@@H](O)C[C@@H]1CC[C@@H]1[C@@H]2CC[C@]2(C)[C@@H](O)[C@H](CCCO)C[C@@H]12` has an inhibition at 0.1 µM of 16%.
`C[C@]12CCC(=O)C[C@@H]1CC[C@@H]1[C@@H]2CC[C@]2(C)[C@@H](O)[C@H](CCCSC#N)C[C@@H]12` showed an inhibition at 0.1 µM of 0%.
With `C[C@]12CC[C@@H](O)C[C@@H]1CC[C@@H]1[C@@H]2CC[C@]2(C)[C@@H](O)[C@H](CCCBr)C[C@@H]12` the inhibition at 0.1 µM was 46%.
Compound `C[C@]12CC[C@@H](O)C[C@@H]1CC[C@@H]1[C@@H]2CC[C@]2(C)[C@@H](O)[C@H](CCCF)C[C@@H]12` has an inhibition at 0.1 µM of 44%.
With `C[C@]12CC[C@@H](O)C[C@@H]1CC[C@@H]1[C@@H]2CC[C@]2(C)[C@@H](O)[C@H](CCCI)C[C@@H]12` the inhibition at 0.1 µM was 36%.

System: not listed separately
Test: Inhibition of DHT-stimulated proliferation of androgen sensitive AR+ Shionogi cells at 1 uM
Type: functional
Settings: Mus musculus
For `CO[C@@H]1CC[C@@]2(C)[C@@H](CC[C@@H]3[C@@H]2CC[C@]2(C)[C@@H](O)[C@H](CCCI)C[C@@H]32)C1`, the inhibition at 1 µM was 46%.
With `C[C@]12CC[C@H]3[C@@H](CCC4CC(=O)CC[C@@]43C)[C@@H]1C[C@@H](CCCO)[C@@H]2O` (stereo partly specified) the inhibition at 1 µM was 46%.
For `C[C@]12CC[C@@H](O)C[C@@H]1CC[C@@H]1[C@@H]2CC[C@]2(C)[C@@H](O)[C@H](CCCOCc3ccc(Br)cc3)C[C@@H]12`, the inhibition at 1 µM was 7%.
Work on `C[C@]12CC[C@H]3[C@@H](CCC4CC(=O)CC[C@@]43C)[C@@H]1C[C@@H](CCCI)[C@@H]2O` (stereo partly specified) yielded an inhibition at 1 µM of 76%.
Work on `C[C@]12CC[C@H]3[C@@H](CCC4CC(=O)CC[C@@]43C)[C@@H]1C[C@@H](CCCN=[N+]=[N-])[C@@H]2O` (stereo partly specified) yielded an inhibition at 1 µM of 58%.
Work on `C[C@]12CC[C@@H](O)C[C@@H]1CC[C@@H]1[C@@H]2CC[C@]2(C)[C@@H](O)[C@H](CCCSC#N)C[C@@H]12` yielded an inhibition at 1 µM of 50%.
Work on `C[C@]12CCC(=O)C[C@@H]1CC[C@@H]1[C@@H]2CC[C@]2(C)[C@@H](O)[C@H](CCCOCc3ccc(Br)cc3)C[C@@H]12` yielded an inhibition at 1 µM of 0%.
In the case of `C[C@]12CC[C@@H](O)C[C@@H]1CC[C@@H]1[C@@H]2CC[C@]2(C)[C@@H](O)[C@H](CCCCl)C[C@@H]12`, the inhibition at 1 µM is reported as 94%.
For `CC(C)(O)C(=O)Nc1ccc([N+](=O)[O-])c(C(F)(F)F)c1` [HYDROXYFLUTAMIDE], the inhibition at 1 µM was 100%.
Work on `C[C@]12CC[C@@H](O)C[C@@H]1CC[C@@H]1[C@@H]2CC[C@]2(C)[C@@H](O)[C@H](CCCN=[N+]=[N-])C[C@@H]12` yielded an inhibition at 1 µM of 89%.
With `C[C@]12CC[C@H]3[C@@H](CCC4CC(=O)CC[C@@]43C)[C@@H]1C[C@@H](CCCCl)[C@@H]2O` (stereo partly specified) the inhibition at 1 µM was 42%.
Compound `C[C@]12CC[C@@H](O)C[C@@H]1CC[C@@H]1[C@@H]2CC[C@]2(C)[C@@H](O)[C@H](CCCN)C[C@@H]12` has an inhibition at 1 µM of 0%.
In the case of `C[C@]12CC[C@@H](O)C[C@@H]1CC[C@@H]1[C@@H]2CC[C@]2(C)[C@@H](O)[C@H](CCCO)C[C@@H]12`, the inhibition at 1 µM is reported as 35%.
`C[C@]12CCC(=O)C[C@@H]1CC[C@@H]1[C@@H]2CC[C@]2(C)[C@@H](O)[C@H](CCCSC#N)C[C@@H]12` gave an inhibition at 1 µM of 45%.
Work on `C[C@]12CC[C@@H](O)C[C@@H]1CC[C@@H]1[C@@H]2CC[C@]2(C)[C@@H](O)[C@H](CCCBr)C[C@@H]12` yielded an inhibition at 1 µM of 80%.
In the case of `C[C@]12CC[C@@H](O)C[C@@H]1CC[C@@H]1[C@@H]2CC[C@]2(C)[C@@H](O)[C@H](CCCF)C[C@@H]12`, the inhibition at 1 µM is reported as 70%.
`C[C@]12CC[C@@H](O)C[C@@H]1CC[C@@H]1[C@@H]2CC[C@]2(C)[C@@H](O)[C@H](CCCI)C[C@@H]12` showed an inhibition at 1 µM of 90%.

System: not listed separately
Test: Proliferative activity on androgen sensitive AR+ Shionogi cells at 0.1 uM relative to DHT
Type: functional, Mus musculus
Settings: not given
Method in brief: (§1)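 AR+ Shionogi cells were given test compound alone, without DHT, for 10 days. Growth was read as DNA content by a modified Fiszer-Szafarz method. Stimulation % = 100 × [DNA(compound) − DNA(control)]/[DNA(DHT) − DNA(control)], with 0.3 nM DHT set as 100%. One experiment in triplicate.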
With `CO[C@@H]1CC[C@@]2(C)[C@@H](CC[C@@H]3[C@@H]2CC[C@]2(C)[C@@H](O)[C@H](CCCI)C[C@@H]32)C1` the Activity was 0%.
`C[C@]12CC[C@H]3[C@@H](CCC4CC(=O)CC[C@@]43C)[C@@H]1C[C@@H](CCCO)[C@@H]2O` (stereo partly specified) gave an Activity of 9%.
With `C[C@]12CC[C@@H](O)C[C@@H]1CC[C@@H]1[C@@H]2CC[C@]2(C)[C@@H](O)[C@H](CCCOCc3ccc(Br)cc3)C[C@@H]12` the Activity was 163%.
For `C[C@]12CC[C@H]3[C@@H](CCC4CC(=O)CC[C@@]43C)[C@@H]1C[C@@H](CCCI)[C@@H]2O` (stereo partly specified), the Activity was 22%.
With `C[C@]12CC[C@H]3[C@@H](CCC4CC(=O)CC[C@@]43C)[C@@H]1C[C@@H](CCCN=[N+]=[N-])[C@@H]2O` (stereo partly specified) the Activity was 33%.
For `C[C@]12CC[C@@H](O)C[C@@H]1CC[C@@H]1[C@@H]2CC[C@]2(C)[C@@H](O)[C@H](CCCSC#N)C[C@@H]12`, the Activity was 5%.
In the case of `C[C@]12CCC(=O)C[C@@H]1CC[C@@H]1[C@@H]2CC[C@]2(C)[C@@H](O)[C@H](CCCOCc3ccc(Br)cc3)C[C@@H]12`, the Activity is reported as 153%.
With `C[C@]12CC[C@@H](O)C[C@@H]1CC[C@@H]1[C@@H]2CC[C@]2(C)[C@@H](O)[C@H](CCCCl)C[C@@H]12` the Activity was 0%.
Work on `CC(C)(O)C(=O)Nc1ccc([N+](=O)[O-])c(C(F)(F)F)c1` [HYDROXYFLUTAMIDE] yielded an Activity of 0%.
`C[C@]12CC[C@@H](O)C[C@@H]1CC[C@@H]1[C@@H]2CC[C@]2(C)[C@@H](O)[C@H](CCCN=[N+]=[N-])C[C@@H]12` gave an Activity of 0%.
Compound `C[C@]12CC[C@H]3[C@@H](CCC4CC(=O)CC[C@@]43C)[C@@H]1C[C@@H](CCCCl)[C@@H]2O` (stereo partly specified) has an Activity of 36%.
Compound `C[C@]12CC[C@@H](O)C[C@@H]1CC[C@@H]1[C@@H]2CC[C@]2(C)[C@@H](O)[C@H](CCCN)C[C@@H]12` has an Activity of 1%.
Work on `C[C@]12CC[C@@H](O)C[C@@H]1CC[C@@H]1[C@@H]2CC[C@]2(C)[C@@H](O)[C@H](CCCO)C[C@@H]12` yielded an Activity of 0%.
Work on `C[C@]12CCC(=O)C[C@@H]1CC[C@@H]1[C@@H]2CC[C@]2(C)[C@@H](O)[C@H](CCCSC#N)C[C@@H]12` yielded an Activity of 21%.
`C[C@]12CC[C@@H](O)C[C@@H]1CC[C@@H]1[C@@H]2CC[C@]2(C)[C@@H](O)[C@H](CCCBr)C[C@@H]12` gave an Activity of 0%.
With `C[C@]12CC[C@@H](O)C[C@@H]1CC[C@@H]1[C@@H]2CC[C@]2(C)[C@@H](O)[C@H](CCCF)C[C@@H]12` the Activity was 0%.
Work on `C[C@]12CC[C@@H](O)C[C@@H]1CC[C@@H]1[C@@H]2CC[C@]2(C)[C@@H](O)[C@H](CCCI)C[C@@H]12` yielded an Activity of 0%.

System: not listed separately
Test: Stimulation of androgen sensitive AR+ Shionogi cell proliferation at 1 uM
Type: functional, Mus musculus
Settings: not given
Method in brief: as §1
With `C[C@]12CC[C@H]3[C@@H](CCC4CC(=O)CC[C@@]43C)[C@@H]1C[C@@H](CCCCl)[C@@H]2O` (stereo partly specified) the Activity was 52%.

System: PC-3
Test: Reduction of non-androgen sensitive AR- PC3 cell growth at 0.3 uM
Type: functional, cell-based
Settings: not given
Method in brief: (§2)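 PC-3 human prostate carcinoma (AR−) cells from passage 28 were allowed to adhere for 24 h. Medium was then changed to MEM with 2% charcoal-stripped FBS containing compound from 1000-fold ethanol stocks; the vehicle control was 0.1% EtOH. Cells grew 9 days at 37 °C, 5% CO2, with medium changes every 2–3 days. DNA content was measured; triplicate wells.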
For `C[C@]12CC[C@@H](O)C[C@@H]1CC[C@@H]1[C@@H]2CC[C@]2(C)[C@@H](O)[C@H](CCCCl)C[C@@H]12`, the Activity was “inactive”.
In the case of `C[C@]12CC[C@H]3[C@@H](CCC4CC(=O)CC[C@@]43C)[C@@H]1C[C@@H](CCCCl)[C@@H]2O` (stereo partly specified), the Activity is reported as “inactive”.

System: PC-3
Test: Reduction of non-androgen sensitive AR- PC3 cell growth at 1 uM
Type: functional, cell-based
Settings: not given
Method in brief: as §2
In the case of `C[C@]12CC[C@@H](O)C[C@@H]1CC[C@@H]1[C@@H]2CC[C@]2(C)[C@@H](O)[C@H](CCCCl)C[C@@H]12`, the Activity is reported as “inactive”.
With `C[C@]12CC[C@H]3[C@@H](CCC4CC(=O)CC[C@@]43C)[C@@H]1C[C@@H](CCCCl)[C@@H]2O` (stereo partly specified) the Activity was “inactive”.
